Data published in PubChem BioAssay.
The source made the active and inactive calls.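 The calls were made as follows: active = growth inhibition above a set limit, 3 SD over mean compound inhibition, in both replicates (cut at about 43% in these data); inconclusive = above the limit in only one replicate; inactive = at or below the limit in both replicates.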

Assay: Restrictive medium S. cerevisiae growth inhibition, OD615, pilot screen of yeast lifespan reduction project, restrictive growth control (AID 706);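 also: modified DeaD lifespan yeast strain shifted to restrictive glucose medium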
Details: OD615, 48 h, at 10 µM, active compounds read high
In short: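 Material: modified S. cerevisiae; buffer or medium: CSMM-D glucose medium; doses: one concentration, 10 µM final, 0.25% DMSO; incubation: 48 h compound exposure at 30 °C; detection: optical density at 615 nm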

Growth inhibition, inactive:
COC(=O)c1ccsc1NC(=O)C1=COCCO1 -1.36%
CC(=O)Oc1c(Cl)c(N2CCOCC2)c(OC(C)=O)c2ccccc12 -7.78%
Cc1ccc2nc(N3CCOCC3)c3nncn3c2c1 3.97%
CC(C)n1c(C(O)c2ccccc2)nc2ccccc21 (stereo not given) -13.6%
C=CCNC(=O)c1cnc2n(c1=O)CCS2 5.46%
COc1ccc(-c2nnc3ccc(SCC(=O)N4CCCC4)nn23)cc1 1.08%
Cn1c(Cn2c(=O)sc3ccccc32)nnc1SCC(=O)NCCc1ccccc1 -16.2%
CC(C)OCCCNC(=O)c1cc2c(=O)n(C)c3ccccc3c2n1C -0.705%
Cc1cc(-n2nc(C)cc2C)nc(NS(=O)(=O)c2ccccc2)n1 -20.8%
COC(=O)c1ccc(C2C(C(=O)Nc3ccc(C)cc3C)=C(C)Nc3ncnn32)cc1 (stereo not given) 9.76%
O=C(CC1NCCNC1=O)OCCCc1ccccc1 (stereo not given) -2.82%
CCOC(=O)Nc1ccc2c(c1)N(C(=O)N(CC)CC)c1ccccc1CC2 -26.2%
O=C(CSc1nnc2sc3ccccc3n12)NCc1ccc2c(c1)OCO2 20.7%
Cc1nc2sc(C(c3ccc(C(C)C)cc3)N3CCN(CCO)CC3)c(O)n2n1 (stereo not given) -9.61%
CCOC(=O)c1ccc(NC(=O)CCC(=O)OC)cc1 -1.83%
CC(=NCCc1ccccc1)C1=C(O)CSC1=O -6.07%
COC(=O)CN1C(=O)C(O)(CC(=O)c2ccc(Br)cc2)c2ccccc21 (stereo not given) 11.5%
Cn1c(=O)c2c(SCC(=O)NCc3ccco3)nc(CC(C)(C)C)nc2n(C)c1=O -0.895%
CCn1c(C2CC(=O)N(c3cc(C)cc(C)c3)C2)nc2ccccc21 (stereo not given) -7%
CCN(CC)CCCN1C(=O)C(O)=C(C(=O)c2ccc(C)o2)C1c1cccs1 (stereo not given) -6.93%
CCN(CC)S(=O)(=O)c1ccc(S(=O)(=O)N2CCN(CCC#N)CC2)cc1 -3.54%
CN(Cc1ccccc1)S(=O)(=O)c1ccc2[nH]c(=O)oc2c1 -30.6%
Cc1c(C(=O)NCc2ccc3c(c2)OCO3)sc2nc(-c3ccccc3)cn12 -4.12%
CC(=O)c1ccc(C(=O)Nc2ccc(N3CCOCC3)cc2)cc1 2.98%
C=CCn1c(CSc2nc3ccccc3s2)nnc1SCC(=O)OCC 27.4%
Cn1c(=O)[nH]c(=O)c2c1nc(NC1CCCCC1)n2CCO -22.4%
Cc1cc(NC(=O)NC2(C(F)(F)F)Oc3ccc(Cl)cc3O2)no1 (stereo not given) -23%
O=C(CCc1nc2ccccc2[nH]1)N1CCN(C(=O)c2ccco2)CC1 -5.44%
COc1ccccc1-c1coc2cc(O)cc(O)c2c1=O 9.45%
Cn1c(=O)c2c(SCC(=O)N3CCN(c4ccccc4)CC3)nc(C3CC3)nc2n(C)c1=O -3.49%
CCC(C)NC(=O)c1cnc2n(c1=O)CCS2 (stereo not given) -1.8%
Cc1cccc(CSc2nnc(Cn3c(=O)sc4ccccc43)n2C)c1 1.82%
COC(=O)NCC(c1cccnc1)N1CCN(c2ccccc2F)CC1 (stereo not given) -1.77%
COCCn1c(=O)[nH]c2cc(C(=O)NC3CCCCCC3)ccc2c1=O -10.9%
O=C(c1ccc2nc(N3CCOCC3)sc2c1)N1CCN(C(=O)c2ccco2)CC1 2.97%
COc1ccc(CCNC(=O)c2cc3ccccn3n2)c(OC)c1OC 7.63%
Cc1nc2ccc(S(=O)(=O)NC(C(=O)NCc3ccco3)C(C)C)cc2s1 (stereo not given) -0.665%
CCOC(=O)c1c(C)oc2cc(Br)c(OC(C)C(=O)OCC)cc12 (stereo not given) -5.88%
Cc1cc(SCC(=O)c2ccccc2)n2nc(C)nc2n1 0.305%
COc1ccccc1NC(=O)CSc1nc2ncccc2[nH]1 17.8%
